Laboratory results published in ChEMBL document CHEMBL1938314, “Electrochemical and spectroscopic investigations of isoniazide and its analogs with ds.DNA at physiological pH: evaluation of biological activities” (Eur J Med Chem, 2012).
Converted amounts (≈) assume the structure as drawn. The source made the active and inactive calls. The rule behind the calls is not given here.

Columns and labels:
Nucleic Acid [1] = test: Binding affinity to chicken blood dsDNA assessed as decrease in current at 1 x 10 '-3 M at pH 4.7 by cyclic voltammetry; assay type: nucleic-acid assay; set-up: scale not given: the % may be the effect or the level left; conditions: Gallus gallus
In short: (§1)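 Cyclic voltammetry at glassy carbon electrode vs SCE. Compound 1 mM in acetate pH 4.7 or phosphate pH 7.4 buffer at 37 °C, argon-purged 10–15 min. Scanned −1 to +1.5 V at 100 mV/s before and after chicken blood DNA (10–50 µM final). Peak current decrease and Ep shift recorded; Kb derived from current decrease.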

Micrococcus luteus [2] = test: Antibacterial activity against Micrococcus luteus ATCC 10240 after 24 hrs by agar well diffusion method; assay type: functional; conditions: ATCC 10240, 24 h
In short: (§2)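 MIC by agar well diffusion with serial dilutions. Strains grown in LB at 37 °C for 24 h. 0.75 ml broth culture mixed into 75 ml nutrient agar and poured; 8 mm wells cut, filled with test sample in DMSO. Plates incubated 37 °C for 24 h. DMSO served as negative control, roxithromycin and cefixime as positive controls.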

Escherichia coli [3] = test: Antibacterial activity against Escherichia coli ATCC 15224 at 1 mg/ml after 24 hrs by agar well diffusion method; assay type: functional; conditions: for zone of inhibition at 1000 µg/mL: ATCC 15224, 24 h, read-out: DIZ
In short: (§3)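 Agar well diffusion. Strains grown in LB at 37 °C for 24 h; 0.75 ml broth culture seeded into 75 ml nutrient agar. 8 mm wells received 100 µl of sample at 1 mg/ml in DMSO. Incubated 37 °C for 24 h; inhibition zone diameter measured in mm. DMSO negative control; roxithromycin and cefixime (1 mg/ml) positive controls.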

Escherichia coli [4] = test: Antibacterial activity against Escherichia coli ATCC 15224 after 24 hrs by agar well diffusion method; assay type: functional; conditions: ATCC 15224, 24 h; in short: as §2
Klebsiella aerogenes [5] = test: Antibacterial activity against Enterobacter aerogenes ATCC 13048 at 1 mg/ml after 24 hrs by agar well diffusion method; assay type: functional; conditions: for zone of inhibition at 1000 µg/mL: ATCC 13048, 24 h, read-out: DIZ; in short: as §3
Nucleic Acid [6] = test: Binding affinity to chicken blood dsDNA assessed as hyperchromic effect at 1.1 x 10 '-4 M at pH 4.7 by UV-spectroscopy; assay type: nucleic-acid assay; conditions: Gallus gallus
In short: (§4)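 Chicken blood DNA (A260/A280 >1.8) quantified at 260 nm (ε 6600). Compound held at 1.1 × 10^-4 M; DNA titrated 10–50 µM in acetate pH 4.7 or phosphate pH 7.4 buffer at 37 °C; UV absorbance recorded. Kb taken as intercept/slope of A0/(A−A0) vs 1/[DNA] (Benesi–Hildebrand); ΔG = −RTlnKb.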

Nucleic Acid [7] = test: Binding affinity to chicken blood dsDNA at pH 7.4 by cyclic voltammetry; assay type: nucleic-acid assay; conditions: Gallus gallus; in short: as §1
Salmonella typhi [8] = test: Antibacterial activity against Salmonella typhi ATCC 6539 after 24 hrs by agar well diffusion method; assay type: functional, Salmonella enterica subsp. enterica serovar Typhi; conditions: Salmonella enterica, ATCC 6539, 24 h
[9] = test system: Bordetella bronchiseptica; test: Antibacterial activity against Bordetella bronchiseptica ATCC 10580 at 1 mg/ml after 24 hrs by agar well diffusion method; assay type: functional; conditions: for zone of inhibition at 1000 µg/mL: ATCC 10580, 24 h, read-out: DIZ; in short: as §3
Micrococcus luteus [10] = test: Antibacterial activity against Micrococcus luteus ATCC 10240 at 1 mg/ml after 24 hrs by agar well diffusion method; assay type: functional; conditions: for zone of inhibition at 1000 µg/mL: ATCC 10240, 24 h, read-out: DIZ; in short: as §3
Nucleic Acid [11] = test: Enhancement of OH-radical-induced oxidative Escherichia coli pBR322 damage at 1000 ug/ml incubated for 1 hr in dark by agarose gel electrophoresis; assay type: nucleic-acid assay
In short: (§5)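 pBR322 plasmid diluted in 50 mM phosphate buffer. 15 µl reactions held diluted plasmid, test compound (1000, 100 or 10 µg/ml), 2 mM FeSO4 and 30% H2O2. Incubated 37 °C for 1 h in dark. Controls: plasmid plus FeSO4/H2O2, and untreated plasmid. Run on 1% agarose in TBE, ethidium bromide stained; supercoiled band intensity compared with control.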

Nucleic Acid [12] = test: Binding affinity to chicken blood dsDNA assessed as hyperchromic effect at 1.1 x 10 '-4 M at pH 7.4 by UV-spectroscopy; assay type: nucleic-acid assay; conditions: Gallus gallus; in short: as §4
Nucleic Acid [13] = test: Antioxidant activity against OH-radical-induced oxidative Escherichia coli pBR322 damage at 10 to 100 ug/ml incubated for 1 hr in dark by agarose gel electrophoresis; assay type: nucleic-acid assay; in short: as §5
Klebsiella aerogenes [14] = test: Antibacterial activity against Enterobacter aerogenes ATCC 13048 after 24 hrs by agar well diffusion method; assay type: functional; conditions: ATCC 13048, 24 h; in short: as §2
Staphylococcus aureus [15] = test: Antibacterial activity against Staphylococcus aureus ATCC 6538 at 1 mg/ml after 24 hrs by agar well diffusion method; assay type: functional; conditions: for zone of inhibition at 1000 µg/mL: ATCC 6538, 24 h, read-out: DIZ; in short: as §3
Nucleic Acid [16] = test: Binding affinity to chicken blood dsDNA assessed as shift in Ep/mv at 1 x 10 '-3 M at pH 4.7 by cyclic voltammetry; assay type: nucleic-acid assay; conditions: Gallus gallus; in short: as §1
[17] = test system: Bordetella bronchiseptica; test: Antibacterial activity against Bordetella bronchiseptica ATCC 10580 after 24 hrs by agar well diffusion method; assay type: functional; conditions: ATCC 10580, 24 h; in short: as §2
Artemia = test: Cytotoxicity against brine shrimps after 24 hr; assay type: functional; conditions: read-out: LD50 (the source's name)
In short: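 Brine shrimp lethality. Artemia salina hatched 48 h at room temperature in aerated artificial sea water (sea salt 38 g/l). Ten active nauplii per vial in 5 ml sea water with compound at 10, 100 and 1000 µg/ml final. Survivors counted after 24 h, run in triplicate. LD50 derived by Finney analysis.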

Nucleic Acid [18] = test: Binding affinity to chicken blood dsDNA assessed as shift in Ep/mv at 1 x 10 '-3 M at pH 7.4 by cyclic voltammetry; assay type: nucleic-acid assay; conditions: Gallus gallus; in short: as §1
Staphylococcus aureus [19] = test: Antibacterial activity against Staphylococcus aureus ATCC 6538 after 24 hrs by agar well diffusion method; assay type: functional; conditions: ATCC 6538, 24 h; in short: as §2
Salmonella typhi [20] = test: Antibacterial activity against Salmonella typhi ATCC 6539 at 1 mg/ml after 24 hrs by agar well diffusion method; assay type: functional, Salmonella enterica subsp. enterica serovar Typhi; conditions: for zone of inhibition at 1000 µg/mL: Salmonella enterica, ATCC 6539, 24 h, read-out: DIZ; for diameter of the inhibition zone (DIZ): Salmonella enterica subsp. enterica serovar Typhi
In short: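 Agar well diffusion. S. typhi ATCC 6539 grown in LB at 37 °C for 24 h, 0.75 ml broth culture seeded into 75 ml nutrient agar. 8 mm wells received 100 µl of sample at 1 mg/ml in DMSO. Plates incubated 37 °C for 24 h and inhibition zone diameter measured in mm. DMSO as negative control; roxithromycin and cefixime (1 mg/ml) as positive controls.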

Nucleic Acid [21] = test: Binding affinity to chicken blood dsDNA at pH 4.7 by cyclic voltammetry; assay type: nucleic-acid assay; conditions: Gallus gallus; in short: as §1
Nucleic Acid [22] = test: Binding affinity to chicken blood dsDNA at pH 7.4 by UV-spectroscopy; assay type: nucleic-acid assay; conditions: Gallus gallus; in short: as §4
Nucleic Acid [23] = test: Binding affinity to chicken blood dsDNA assessed as decrease in current at 1 x 10 '-3 M at pH 7.4 by cyclic voltammetry; assay type: nucleic-acid assay; set-up: scale not given: the % may be the effect or the level left; conditions: Gallus gallus; in short: as §1
Nucleic Acid [24] = test: Binding affinity to chicken blood dsDNA at pH 4.7 by UV-spectroscopy; assay type: nucleic-acid assay; conditions: Gallus gallus; in short: as §4
Nucleic Acid [25] = test: Antioxidant activity against OH-radical-induced oxidative Escherichia coli pBR322 damage at 10 to 1000 ug/ml incubated for 1 hr in dark by agarose gel electrophoresis; assay type: nucleic-acid assay; in short: as §5
Nucleic Acid [26] = test: Antioxidant activity against OH-radical-induced oxidative Escherichia coli pBR322 damage at 10 ug/ml incubated for 1 hr in dark by agarose gel electrophoresis; assay type: nucleic-acid assay; in short: as §5
Nucleic Acid [27] = test: Antioxidant activity against OH-radical-induced oxidative Escherichia coli pBR322 damage at 100 to 1000 ug/ml incubated for 1 hr in dark by agarose gel electrophoresis; assay type: nucleic-acid assay; in short: as §5

Row | Structure (SMILES) | Activity (Nucleic Acid [1]) | zone of inhibition at 1000 µg/mL (Escherichia coli [3]) | zone of inhibition at 1000 µg/mL (Klebsiella aerogenes [5]) | Activity (Nucleic Acid [6]) | Kb (Nucleic Acid [7]) | zone of inhibition at 1000 µg/mL [9] | zone of inhibition at 1000 µg/mL (Micrococcus luteus [10]) | Activity (Nucleic Acid [12]) | zone of inhibition at 1000 µg/mL (Staphylococcus aureus [15]) | Activity (Nucleic Acid [16]) | LC50 (Artemia) | Activity (Nucleic Acid [18]) | zone of inhibition at 1000 µg/mL (Salmonella typhi [20]) | Kb (Nucleic Acid [21]) | Kb (Nucleic Acid [22]) | Activity (Nucleic Acid [23]) | Kb (Nucleic Acid [24]) | diameter of the inhibition zone (DIZ) (Escherichia coli [3]) | diameter of the inhibition zone (DIZ) (Klebsiella aerogenes [5]) | diameter of the inhibition zone (DIZ) [9] | other results
1 | NNC(=O)c1ccc(O)cc1O | 29.2% | 25.1 mm | 15.3 mm | Active | 1.31 ×10⁴ /M | 18.2 mm | 18.2 mm | Active | 13.4 mm | 20 | 419 µg/mL (≈ 2490 µM) | 37 | 24.6 mm | 3.13 ×10⁴ /M | 1.24 ×10⁴ /M | 26.1% | 2.02 ×10⁴ /M | – | – | – | MIC (Micrococcus luteus [2]): 800 µg/mL (≈ 4760 µM); MIC (Escherichia coli [4]): 100 µg/mL (≈ 595 µM); MIC (Salmonella typhi [8]): 100 µg/mL (≈ 595 µM); Activity (Nucleic Acid [11]): Toxic; Activity (Nucleic Acid [13]): Active; MIC (Klebsiella aerogenes [14]): 800 µg/mL (≈ 4760 µM); MIC [17]: 800 µg/mL (≈ 4760 µM); MIC (Staphylococcus aureus [19]): 200 µg/mL (≈ 1190 µM)
2 | C=CC1=C(C(=O)O)N2C(=O)[C@@H](NC(=O)/C(=N\OCC(=O)O)c3csc(N)n3)[C@H]2SC1 [CEFIXIME] | – | 40.5 mm | 16.1 mm | – | – | 38.5 mm | 38.7 mm | – | 39.1 mm | – | – | – | 34.3 mm | – | – | – | – | – | – | – | –
3 | NNC(=O)c1ccncc1 [ISONIAZID] | 50.8% | – | – | Active | 1.6 ×10⁴ /M | – | – | Active | – | 51 | 1070 µg/mL (≈ 7840 µM) | 8 | – | 2.03 ×10⁴ /M | 1.42 ×10⁴ /M | 77.1% | 1.6 ×10⁴ /M | inactive | inactive | inactive | Activity (Nucleic Acid [25]): Active; diameter of the inhibition zone (DIZ) (Micrococcus luteus [10]): inactive; diameter of the inhibition zone (DIZ) (Staphylococcus aureus [15]): inactive; diameter of the inhibition zone (DIZ) (Salmonella typhi [20]): inactive
4 | NNC(=O)c1cnccn1 [PYRAZINE CARBOXYLIC ACID HYDRAZIDE] | 75% | – | – | Active | 1.21 ×10⁴ /M | – | – | Active | – | 44 | 313 µg/mL (≈ 2260 µM) | 51 | – | 1.7 ×10⁴ /M | 1.1 ×10⁴ /M | 33.3% | 1.6 ×10⁴ /M | inactive | inactive | inactive | Activity (Nucleic Acid [26]): inactive; diameter of the inhibition zone (DIZ) (Micrococcus luteus [10]): inactive; diameter of the inhibition zone (DIZ) (Staphylococcus aureus [15]): inactive; Activity (Nucleic Acid [27]): Active; diameter of the inhibition zone (DIZ) (Salmonella typhi [20]): inactive
5 | CC[C@H]1OC(=O)[C@H](C)[C@@H](O[C@H]2C[C@@](C)(OC)[C@@H](O)[C@H](C)O2)[C@H](C)[C@@H](O[C@@H]2O[C@H](C)C[C@H](N(C)C)[C@H]2O)[C@](C)(O)C[C@@H](C)/C(=N\OCOCCOC)[C@H](C)[C@@H](O)[C@]1(C)O [ROXITHROMYCIN] | – | 18.1 mm | 31.2 mm | – | – | 18.2 mm | 30.2 mm | – | 32 mm | – | – | – | 27.9 mm | – | – | – | – | – | – | – | –
